Results reported in paper PMC9099118 (Clinical and Translational Science, 2022).

Assay: Phase I plasma pharmacokinetics after single
Format: in vivo, human
Details: for Cmax: plasma; for T max: median; for AR (Cmin): Cmin Day 14/Cmin Day 1, mean; for Cmax, Day 1 / Cmin, Day 1: first dose; for AUCtau, Day14 / Cmax, Day 14 / Cmin, Day 14: steady-state
In short: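 Randomized, placebo-controlled, blinded study in healthy adults aged 18–65. Part A gave single inhaled doses of 0.15–15 mg; Part B gave 1, 3 or 10 mg q.d. or 15 mg b.i.d. for 14 days via a capsule dry-powder inhaler, each dose over 15 (±5) min. Serial plasma samples were taken from pre-dose to Day 15 (Part A) or Day 42 (Part B). Drug was assayed by HPLC-MS/MS (LLOQ 10 pg/mL). Accumulation ratio = Cmin Day 14/Cmin Day 1.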

[1] = Part A SAD, range across dose levels

Compound: CN(CCC#N)C1CCN(C(=O)Cn2cc(NC(=O)c3cnn4cccnc34)c(-c3cc(Cl)ccc3OC(F)F)n2)CC1 [GDC‐0214]
- Cmax (Part A SAD, 0.15 mg single inhaled dose, mean): 0.0702 ng/mL
- T max (Part A SAD, 0.15 mg): 0.283 h
- Cmax (Part A SAD, 0.5 mg single inhaled dose, mean): 0.301 ng/mL
- AUCinf (Part A SAD, 0.5 mg, mean): 2.458 ng·h/mL
- CL/F (Part A SAD, 0.5 mg, mean): 227 L/h
- T 1/2 (Part A SAD, 0.5 mg, mean): 37.3 h
- Vz/F (Part A SAD, 0.5 mg, mean): 12264 L
- T max (Part A SAD, 0.5 mg): 0.267 h
- Cmax (Part A SAD, 1.5 mg single inhaled dose, mean): 0.763 ng/mL
- AUCinf (Part A SAD, 1.5 mg, mean): 7.32 ng·h/mL
- CL/F (Part A SAD, 1.5 mg, mean): 220 L/h
- T 1/2 (Part A SAD, 1.5 mg, mean): 38.7 h
- Vz/F (Part A SAD, 1.5 mg, mean): 12620 L
- T max (Part A SAD, 1.5 mg): 0.517 h
- Cmax (Part A SAD, 5 mg single inhaled dose, mean): 2.883 ng/mL
- AUCinf (Part A SAD, 5 mg, mean): 34.727 ng·h/mL
- CL/F (Part A SAD, 5 mg, mean): 149 L/h
- T 1/2 (Part A SAD, 5 mg, mean): 36.5 h
- Vz/F (Part A SAD, 5 mg, mean): 7744 L
- T max (Part A SAD, 5 mg): 0.458 h
- Cmax (Part A SAD, 15 mg single inhaled dose, mean): 7.27 ng/mL
- AUCinf (Part A SAD, 15 mg, mean): 96.038 ng·h/mL
- CL/F (Part A SAD, 15 mg, mean): 158 L/h
- T 1/2 (Part A SAD, 15 mg, mean): 39.7 h
- Vz/F (Part A SAD, 15 mg, mean): 9116 L
- T max (Part A SAD, 15 mg): 0.500 h
- dose proportionality of mean Cmax and AUC0-inf (Part A SAD, across cohorts): approximately dose‐proportional
- mean CL/F [1]: 149 to 227 L/h
- mean apparent volume of distribution (Vz/F) [1]: 7740–12,600 L
- t 1/2 (Part B MAD, 1 mg q.d. for 14 days, mean): 38.5 h
- AR (Cmin) (Part B MAD, 1 mg q.d.): 3.0
- Cmax, Day 1 (Part B MAD, 1 mg q.d., mean): 0.581 ng/mL
- Cmin, Day 1 (Part B MAD, 1 mg q.d., mean): 0.0594 ng/mL
- AUCtau, Day1 (Part B MAD, 1 mg q.d., mean): 2910 pg·h/mL
- AUCtau, Day14 (Part B MAD, 1 mg q.d., mean): 5969 pg·h/mL
- Cmax, Day 14 (Part B MAD, 1 mg q.d., mean): 810 pg/mL
- Cmin, Day 14 (Part B MAD, 1 mg q.d., mean): 0.167 ng/mL
- t 1/2 (Part B MAD, 3 mg q.d. for 14 days, mean (N 5)): 32.0 h
- AR (Cmin) (Part B MAD, 3 mg q.d.): 2.79
- Cmax, Day 1 (Part B MAD, 3 mg q.d., mean): 1.51 ng/mL
- Cmin, Day 1 (Part B MAD, 3 mg q.d., mean): 0.164 ng/mL
- AUCtau, Day1 (Part B MAD, 3 mg q.d., mean): 8080 pg·h/mL
- AUCtau, Day14 (Part B MAD, 3 mg q.d., mean): 15,794 pg.h/mL
- Cmax, Day 14 (Part B MAD, 3 mg q.d., mean): 2115 pg/mL
- Cmin, Day 14 (Part B MAD, 3 mg q.d., mean): 0.45 ng/mL
- t 1/2 (Part B MAD, 10 mg q.d. for 14 days, mean): 40.8 h
- AR (Cmin) (Part B MAD, 10 mg q.d.): 3.47
- Cmax, Day 1 (Part B MAD, 10 mg q.d., mean): 3.77 ng/mL
- Cmin, Day 1 (Part B MAD, 10 mg q.d., mean): 0.517 ng/mL
- AUCtau, Day1 (Part B MAD, 10 mg q.d., mean): 21,300 pg.h/mL
- AUCtau, Day14 (Part B MAD, 10 mg q.d., mean): 52,824 pg.h/mL
- Cmax, Day 14 (Part B MAD, 10 mg q.d., mean): 5982 pg/mL
- Cmin, Day 14 (Part B MAD, 10 mg q.d., mean): 1.78 ng/mL
- t 1/2 (Part B MAD, 15 mg b.i.d. for 14 days, mean): 56.9 h
- AR (Cmin) (Part B MAD, 15 mg b.i.d.): 2.49
- Cmax, Day 1 (Part B MAD, 15 mg b.i.d., mean): 6.08 ng/mL
- Cmin, Day 1 (Part B MAD, 15 mg b.i.d., mean): 2.09 ng/mL
- AUCtau, Day1 (Part B MAD, 15 mg b.i.d., mean): 39,500 pg.h/mL
- AUCtau, Day14 (Part B MAD, 15 mg b.i.d., mean): 79,907 pg.h/mL
- Cmax, Day 14 (Part B MAD, 15 mg b.i.d., mean): 12,423 pg/mL
- Cmin, Day 14 (Part B MAD, 15 mg b.i.d., mean): 5.26 ng/mL
- dose proportionality of Cmax and AUCtau (Part B MAD, across the three q.d. cohorts): approximately dose‐proportional
- steady-state concentrations achieved by (Part B MAD, q.d. or b.i.d. dosing): ≤ 6 days
- time of peak plasma concentrations post-dose (after inhalation, across cohorts): 15 to 30 min
